Format in all cases: cell-based
For test [1], the species on record is Homo sapiens. The test is described as follows: Inhibition of Mg2+ ATPase activity in human red blood cells at 800 uM by spectrophotometry. In outline: (§1)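 Mg2+-ATPase was assayed with calmodulin-depleted human erythrocyte membranes (2.5 mg/ml) at 37° for 1 h, without added CaCl2, in 65 mM KCl, 20 mM K-HEPES, 5 mM MgCl2, 0.1 μM calmodulin and 0.1 mM EGTA. Compounds in DMSO (2.5% final) were added before starting with 2 mM ATP (pH 7.4). Liberated phosphate was measured spectrometrically, in duplicate.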

The species named for test [2] is Homo sapiens. The test is described as follows: Inhibition of Ca2+ ATPase activity in human red blood cells at 800 uM by spectrophotometry. An outline of the steps:
(§2)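 Calmodulin-depleted membranes from human packed erythrocytes (2.5 mg/ml) were incubated for 1 h at 37° in 65 mM KCl, 20 mM K-HEPES, 5 mM MgCl2, 50 μM CaCl2 (50.4 μM free Ca2+), 0.1 μM calmodulin and 0.1 mM EGTA. Test agents in DMSO (2.5% final) were added before 2 mM ATP (pH 7.4). Released phosphate was read spectrometrically, Mg2+-ATPase activity was subtracted, and assays were run in duplicate.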

The species entered for test [3] is Homo sapiens. Put plainly: Inhibition of Mg2+ ATPase activity in human red blood cells at 1600 uM by spectrophotometry. In outline:
as §1

The species named for test [4] is Homo sapiens. Put plainly: Inhibition of Mg2+ ATPase activity in human red blood cells at 50 uM by spectrophotometry. In outline:
as §1

Test [5] is filed under the species Homo sapiens. The test is described as follows: Inhibition of Ca2+ ATPase activity in human red blood cells at 50 uM by spectrophotometry. In outline: as §2
The nature of test [6]: Inhibition of Ca2+ ATPase activity in human red blood cells by spectrophotometry. An outline of the steps: as §2
Test [7] is filed under the species Homo sapiens. Put plainly: Inhibition of Ca2+ ATPase activity in human red blood cells at 400 uM by spectrophotometry. In outline:
as §2

For test [8], the species on record is Homo sapiens. Put plainly: Inhibition of Mg2+ ATPase activity in human red blood cells at 25 uM by spectrophotometry. In outline: as §1
The species entered for test [9] is Homo sapiens. Put plainly: Inhibition of Mg2+ ATPase activity in human red blood cells at 100 uM by spectrophotometry. In outline:
as §1

For test [10], the species on record is Homo sapiens. Put plainly: Inhibition of Ca2+ ATPase activity in human red blood cells at 200 uM by spectrophotometry. An outline of the steps: as §2
For test [11], the species on record is Homo sapiens. The test is described as follows: Inhibition of Mg2+ ATPase activity in human red blood cells at 400 uM by spectrophotometry. In outline:
as §1

For test [12], the species on record is Homo sapiens. Put plainly: Inhibition of Ca2+ ATPase activity in human red blood cells at 25 uM by spectrophotometry. In outline: as §2
The species entered for test [13] is Homo sapiens. The test is described as follows: Inhibition of Mg2+ ATPase activity in human red blood cells at 200 uM by spectrophotometry. In outline:
as §1

For test [14], the species on record is Homo sapiens. Put plainly: Inhibition of Ca2+ ATPase activity in human red blood cells at 100 uM by spectrophotometry. In outline:
as §2

The species named for test [15] is Homo sapiens. The test is described as follows: Inhibition of Ca2+ ATPase activity in human red blood cells at 1600 uM by spectrophotometry. In outline: as §2

The values that follow come from ChEMBL document CHEMBL1148092, “Novel Ca(2+)-ATPase inhibitors from the dried root tubers of Polygonum Multiflorum” (J Nat Prod, 1994).

Structures are written as SMILES. Calls of active or inactive are those of the source. The calls are words filed in the database; no cut-off is given here.

As a reminder, the inhibition is the percentage by which the read-out fell short of the control. Low readings indicate little suppression, high ones strong suppression. The term IC50 denotes the midpoint of a concentration-inhibition curve. Low values mean greater potency in that assay, high ones weaker potency in that assay.

As for `OC[C@H]1O[C@@H](Oc2c(O)cc(O)cc2/C=C/c2ccc(O)cc2)[C@H](O)[C@@H](O)[C@@H]1O`, the inhibition in test [1] amounted to 62%; in [2], 95%; in test [3], 75%; in test [4], 25%; in test [5], 8%; in test [7], 70%. Also, the inhibition came to 14% in [8]; 28% in test [9]; 44% in test [10]; 56% in test [11]; 8% in [12]; 41% in test [13]. Moreover, the inhibition in [14] was found to be 15%; in [15], 98%. In addition, the IC50 in test [6] stood at 240 µM.
For `COc1ccc(/C=C/c2cc(O)cc(O[C@@H]3O[C@H](CO)[C@@H](O)[C@H](O)[C@H]3O)c2)cc1O`, the outcome in test [15] was inactive.
The same measure, in the same setting: the same measure for `Cc1cc(O)c2c(c1)C(=O)c1cc(O)cc(O)c1C2=O`: “inactive”; for `Cc1cc(O)c2c(c1)C(=O)c1cccc(O)c1C2=O`: “inactive”.
On the same count and under the same terms, the same measure for `O=C(O)c1cc(O)c2c(c1)C(=O)c1cccc(O)c1C2=O`: “inactive”.
On to `OC[C@H]1O[C@@H](Oc2cc(O)cc(O)c2/C=C/c2ccc(O)cc2)[C@H](O)[C@@H](O)[C@@H]1O`, for which the result in [4], in test [5], in [8], in test [9], in [10] and in test [12] was inactive. Besides, the outcome in test [13] and in test [14] was inactive.
For `CCC/C=C1/OC(=O)C2=C1CC[C@H](O)[C@H]2O` (relative stereo), the inhibition in [1] is 71%; in test [2], 87%; in [3], 82%; in test [4], 13%; in [5], 3%; in test [7], 72%. The inhibition was found to be 21% in test [8]; 32% in [9]; 36% in test [10]; 0% in test [12]; 32% in [13]; 8% in test [14]. In [15], this compound showed an inhibition of 94%. The IC50 in test [6] was 260 µM.
For the compound `CCC/C=C1/OC(=O)C2=C1CC[C@H](O)[C@@H]2O` (relative stereo), the inhibition is 85% in test [1]; 90% in test [2]; 17% in [4]; 0% in [5]; 79% in test [7]; 0% in [8]. Besides, the inhibition in [9] stood at 36%; in test [10], 62%; in [11], 67%; in test [12], 0%; in test [13], 52%; in [14], 27%. Besides, the half-inhibitory concentration (IC50) in test [6] turned out to be 160 µM.
